Test results published in ChEMBL document CHEMBL1128342, “Novel thiazole-based heterocycles as selective inhibitors of fibrinogen-mediated platelet aggregation” (J Med Chem, 1995).

What was measured:
[1] = molecular target: T1, Integrin alpha-IIb/beta-3 (Homo sapiens, UniProt P05106+P08514); experiment: Inhibition of [125I]fibrinogen binding to human Fibrinogen Receptor at 50 uM; type: protein-complex assay
Procedure, shortened: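 Human PRP with aspirin (50 μM, 37 °C, 20 min), pH 6.5, PGE1 0.9 μM; platelets gel-filtered, 1×10^8 per tube, thrombin-activated 2 min at room temperature, then hirudin. Compound plus [125I]fibrinogen (0.1 μM final) 10 min room temperature; platelets spun through silicone oil and pellet counted. Nonspecific binding with 4 mg/mL unlabeled fibrinogen; triplicates; % inhibition of specific binding vs fibrinogen alone.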

[2] = molecular target: T1, Integrin alpha-IIb/beta-3; experiment: Inhibition of thrombin-induced platelet aggregation at 50 uM; type: functional
[3] = molecular target: T1, Integrin alpha-IIb/beta-3; experiment: Inhibition of [125I]fibrinogen binding to human Fibrinogen Receptor.; type: protein-complex assay
Target sequence in this assay (P05106 27-788 limits assumed): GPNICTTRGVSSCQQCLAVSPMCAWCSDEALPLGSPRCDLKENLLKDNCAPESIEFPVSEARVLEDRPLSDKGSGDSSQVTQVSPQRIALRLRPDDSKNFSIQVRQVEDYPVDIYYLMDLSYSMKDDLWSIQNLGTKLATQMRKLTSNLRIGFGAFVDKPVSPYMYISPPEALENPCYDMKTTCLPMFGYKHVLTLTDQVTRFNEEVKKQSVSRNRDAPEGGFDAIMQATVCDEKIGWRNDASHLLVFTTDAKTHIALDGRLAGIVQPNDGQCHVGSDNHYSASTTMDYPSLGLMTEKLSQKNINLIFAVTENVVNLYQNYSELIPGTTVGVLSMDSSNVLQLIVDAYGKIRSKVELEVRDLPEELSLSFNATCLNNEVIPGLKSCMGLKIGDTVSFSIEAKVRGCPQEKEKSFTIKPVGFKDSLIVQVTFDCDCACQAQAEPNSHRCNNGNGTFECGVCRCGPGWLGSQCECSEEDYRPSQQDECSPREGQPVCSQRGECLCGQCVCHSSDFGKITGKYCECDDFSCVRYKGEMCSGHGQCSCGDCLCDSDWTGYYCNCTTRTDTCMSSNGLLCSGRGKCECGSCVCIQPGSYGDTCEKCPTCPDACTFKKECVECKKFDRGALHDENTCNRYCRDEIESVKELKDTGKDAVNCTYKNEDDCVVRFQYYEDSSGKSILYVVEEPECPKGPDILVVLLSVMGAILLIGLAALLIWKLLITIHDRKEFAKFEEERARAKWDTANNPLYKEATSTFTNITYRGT
Target sequence in this assay (P08514 32-887 limits assumed): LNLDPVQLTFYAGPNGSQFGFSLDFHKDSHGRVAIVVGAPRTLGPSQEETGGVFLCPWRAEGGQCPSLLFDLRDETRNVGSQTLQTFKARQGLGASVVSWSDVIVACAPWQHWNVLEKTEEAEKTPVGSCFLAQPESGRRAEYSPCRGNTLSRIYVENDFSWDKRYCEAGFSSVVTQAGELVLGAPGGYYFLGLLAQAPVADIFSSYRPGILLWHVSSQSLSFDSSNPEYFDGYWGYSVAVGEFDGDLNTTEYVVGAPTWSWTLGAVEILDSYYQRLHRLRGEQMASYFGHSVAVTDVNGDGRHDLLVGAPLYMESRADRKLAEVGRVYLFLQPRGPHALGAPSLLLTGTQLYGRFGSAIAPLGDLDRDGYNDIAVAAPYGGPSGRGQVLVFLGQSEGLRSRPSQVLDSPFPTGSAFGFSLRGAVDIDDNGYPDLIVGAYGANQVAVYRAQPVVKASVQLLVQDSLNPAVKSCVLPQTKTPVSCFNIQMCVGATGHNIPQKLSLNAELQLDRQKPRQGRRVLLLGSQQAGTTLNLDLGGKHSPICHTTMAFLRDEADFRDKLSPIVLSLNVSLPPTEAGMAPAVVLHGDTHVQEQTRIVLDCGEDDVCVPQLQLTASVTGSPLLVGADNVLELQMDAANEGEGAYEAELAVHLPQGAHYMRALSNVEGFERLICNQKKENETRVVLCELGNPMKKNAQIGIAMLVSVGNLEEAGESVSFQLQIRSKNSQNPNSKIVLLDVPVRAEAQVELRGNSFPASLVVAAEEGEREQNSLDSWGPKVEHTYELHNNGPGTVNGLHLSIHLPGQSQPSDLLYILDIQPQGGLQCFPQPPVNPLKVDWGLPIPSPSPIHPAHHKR
Target sequence in this assay (P08514 891-1039 limits assumed): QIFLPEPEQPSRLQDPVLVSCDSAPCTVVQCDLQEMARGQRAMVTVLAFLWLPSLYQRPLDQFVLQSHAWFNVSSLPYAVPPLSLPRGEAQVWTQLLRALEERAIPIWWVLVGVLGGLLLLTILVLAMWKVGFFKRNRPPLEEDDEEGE

[4] = In vitro inhibition of thrombin-induced platelet aggregation.; type: functional; settings: Homo sapiens

Question: For O=C(NCCCNc1ccccc1)c1cnn(-c2nc(-c3cccc(C(F)(F)F)c3)cs2)c1C(F)(F)F, which inhibition [1] is on record?
Answer: 0%

Question: And the inhibition [2]?
Answer: 18%

Question: What does the source list for CCN(CC)CCCNC(=O)c1cnn(-c2nc(-c3ccc(C)cc3)cs2)c1C(F)(F)F?
Answer: IC50 [3]: 70 µM; IC50 [4]: 8.2 µM

Question: With N=C(N)NCCCNC(=O)c1cnn(-c2nc(-c3cccc(C(F)(F)F)c3)cs2)c1C(F)(F)F as the compound, how does the IC50 [3] read?
Answer: 17.5 µM

Question: What about the IC50 [4] of the same compound?
Answer: 11.8 µM

Question: What does the source list for CC(C)NCCCNC(=O)c1cnn(-c2nc(-c3cccc(C(F)(F)F)c3)cs2)c1C(F)(F)F?
Answer: IC50 [3]: 11.2 µM; IC50 [4]: 6.7 µM

Question: With NCCCNC(=O)c1cnn(-c2nc(-c3cccc(C(F)(F)F)c3)cs2)c1C(F)(F)F as the compound, how does the IC50 [3] read?
Answer: 12.3 µM

Question: What about the IC50 [4] of the same compound?
Answer: 14 µM

Question: For CC(=O)Oc1ccccc1C(=O)O [ASPIRIN], which IC50 [4] is on record?
Answer: > 100 µM

Question: For NCCNC(=O)c1cnn(-c2nc(-c3cccc(C(F)(F)F)c3)cs2)c1C(F)(F)F, which inhibition [1] is on record?
Answer: 44%

Question: What does the source list for O=C(NCCCn1ccnc1)c1cnn(-c2nc(-c3cccc(C(F)(F)F)c3)cs2)c1C(F)(F)F?
Answer: inhibition [1]: 0%; inhibition [2]: 33%

Question: For O=C(NCCCN1CCCC1=O)c1cnn(-c2nc(-c3cccc(C(F)(F)F)c3)cs2)c1C(F)(F)F, which inhibition [1] is on record?
Answer: 0%

Question: What about the inhibition [2] of the same compound?
Answer: 0%

Question: Which results are given for N=C(N)CCCNC(=O)c1cnn(-c2nc(-c3cccc(C(F)(F)F)c3)cs2)c1C(F)(F)F?
Answer: IC50 [3]: 23 µM; IC50 [4]: 13 µM

Question: With CCN(CC)CCCCCCCNC(=O)c1cnn(-c2nc(-c3cccc(C(F)(F)F)c3)cs2)c1C(F)(F)F as the compound, how does the inhibition [1] read?
Answer: 0%

Question: And the inhibition [2]?
Answer: 35%

Question: With NCCCCCNC(=O)c1cnn(-c2nc(-c3cccc(C(F)(F)F)c3)cs2)c1C(F)(F)F as the compound, how does the inhibition [1] read?
Answer: 61%

Question: What about the IC50 [4] of the same compound?
Answer: 11.5 µM

Question: Which results are given for CCN(CC)CCCNC(=O)c1cnn(-c2nc(-c3cccc(C)c3)cs2)c1C(F)(F)F?
Answer: IC50 [3]: 50 µM; IC50 [4]: 25 µM

Question: For COc1ccc(CCNC(=O)C(CC(=O)O)NC(=O)CCCCCCCN=C(N)N)cc1 (centres undefined), which IC50 [3] is on record?
Answer: 9 µM

Question: And the IC50 [4]?
Answer: 7.9 µM

Question: For CCN(CC)CCCNC(=O)c1cnn(-c2nc(-c3ccc(OC)cc3)cs2)c1C(F)(F)F, which inhibition [1] is on record?
Answer: 57%

Question: And the IC50 [4]?
Answer: 12.5 µM

Question: With NCCCCNC(=O)c1cnn(-c2nc(-c3cccc(C(F)(F)F)c3)cs2)c1C(F)(F)F as the compound, how does the IC50 [3] read?
Answer: 18.3 µM

Question: What about the IC50 [4] of the same compound?
Answer: 4.8 µM

Question: For CCN(CC)CCCNC(=O)c1cnn(-c2nc(-c3cccc(C(F)(F)F)c3)c(C(=O)O)s2)c1C(F)(F)F, which inhibition [2] is on record?
Answer: 30%

Question: Which results are given for CCN(CC)CCCNC(=O)c1cnn(-c2nc(-c3ccccc3)cs2)c1C(F)(F)F?
Answer: IC50 [3]: 50 µM; IC50 [4]: 30 µM

Question: For CCN(CC)CCCNC(=O)c1cnn(-c2nc(-c3cccc(C(F)(F)F)c3)c(Br)s2)c1C(F)(F)F, which IC50 [3] is on record?
Answer: 1.3 µM

Question: And the IC50 [4]?
Answer: 2.7 µM

Question: Which IC50 [3] does the source give for CCN(CC)CCCNC(=O)c1cnn(-c2nc(-c3ccc(C(F)(F)F)cc3)cs2)c1C(F)(F)F here?
Answer: 40 µM

Question: And the IC50 [4]?
Answer: 9.1 µM

Question: For N=C(N)NCCC[C@H](N)C(=O)NCC(=O)N[C@@H](CC(=O)O)C(=O)N[C@@H](CO)C(=O)O, which IC50 [4] is on record?
Answer: 30 µM

Question: What does the source list for O=C(NCCCN1CCCCC1)c1cnn(-c2nc(-c3cccc(C(F)(F)F)c3)cs2)c1C(F)(F)F?
Answer: IC50 [3]: 30 µM; IC50 [4]: 10.9 µM

Question: What does the source list for CCCNCCCNC(=O)c1cnn(-c2nc(-c3cccc(C(F)(F)F)c3)cs2)c1C(F)(F)F?
Answer: IC50 [3]: 10 µM; IC50 [4]: 14.3 µM

Question: With CCN(CC)CCCNC(=O)c1cnn(-c2nc(-c3cccc(C(F)(F)F)c3)cs2)c1C(F)(F)F as the compound, how does the IC50 [3] read?
Answer: 4.1 µM

Question: With CN(C)/C=N/CCCNC(=O)c1cnn(-c2nc(-c3cccc(C(F)(F)F)c3)cs2)c1C(F)(F)F as the compound, how does the IC50 [3] read?
Answer: 15.6 µM

Question: What about the IC50 [4] of the same compound?
Answer: 13.7 µM

Question: Which IC50 [3] does the source give for CCN(CC)CCCNC(=O)c1cnn(-c2nc(-c3ccc(Cl)cc3)cs2)c1C(F)(F)F here?
Answer: 45 µM

Question: And the IC50 [4]?
Answer: 6.8 µM

Question: For O=C(NCCCNC1CCCCC1)c1cnn(-c2nc(-c3cccc(C(F)(F)F)c3)cs2)c1C(F)(F)F, which IC50 [3] is on record?
Answer: 25 µM

Question: What about the IC50 [4] of the same compound?
Answer: 6.1 µM
